Assay outcomes deposited in PubChem by Sanford-Burnham Center for Chemical Genomics.
Only a sample is shown.
Apaf-1 act: activators of human Apaf-1 apoptosome, primary screen, biochemical, DEVD-Rh110 fluorescence, uHTS; Apoptotic protease-activating factor 1 (Homo sapiens), O14727; Apaf-1 apoptosome caspase-3 activation; stronger effect = lower value; activity change, negative = activation, % at 20 µM; 330,000 tested, 0.31% active;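 active means activity change at or below -40% at 20 µM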
Target sequence (O14727 whole entry, looked up): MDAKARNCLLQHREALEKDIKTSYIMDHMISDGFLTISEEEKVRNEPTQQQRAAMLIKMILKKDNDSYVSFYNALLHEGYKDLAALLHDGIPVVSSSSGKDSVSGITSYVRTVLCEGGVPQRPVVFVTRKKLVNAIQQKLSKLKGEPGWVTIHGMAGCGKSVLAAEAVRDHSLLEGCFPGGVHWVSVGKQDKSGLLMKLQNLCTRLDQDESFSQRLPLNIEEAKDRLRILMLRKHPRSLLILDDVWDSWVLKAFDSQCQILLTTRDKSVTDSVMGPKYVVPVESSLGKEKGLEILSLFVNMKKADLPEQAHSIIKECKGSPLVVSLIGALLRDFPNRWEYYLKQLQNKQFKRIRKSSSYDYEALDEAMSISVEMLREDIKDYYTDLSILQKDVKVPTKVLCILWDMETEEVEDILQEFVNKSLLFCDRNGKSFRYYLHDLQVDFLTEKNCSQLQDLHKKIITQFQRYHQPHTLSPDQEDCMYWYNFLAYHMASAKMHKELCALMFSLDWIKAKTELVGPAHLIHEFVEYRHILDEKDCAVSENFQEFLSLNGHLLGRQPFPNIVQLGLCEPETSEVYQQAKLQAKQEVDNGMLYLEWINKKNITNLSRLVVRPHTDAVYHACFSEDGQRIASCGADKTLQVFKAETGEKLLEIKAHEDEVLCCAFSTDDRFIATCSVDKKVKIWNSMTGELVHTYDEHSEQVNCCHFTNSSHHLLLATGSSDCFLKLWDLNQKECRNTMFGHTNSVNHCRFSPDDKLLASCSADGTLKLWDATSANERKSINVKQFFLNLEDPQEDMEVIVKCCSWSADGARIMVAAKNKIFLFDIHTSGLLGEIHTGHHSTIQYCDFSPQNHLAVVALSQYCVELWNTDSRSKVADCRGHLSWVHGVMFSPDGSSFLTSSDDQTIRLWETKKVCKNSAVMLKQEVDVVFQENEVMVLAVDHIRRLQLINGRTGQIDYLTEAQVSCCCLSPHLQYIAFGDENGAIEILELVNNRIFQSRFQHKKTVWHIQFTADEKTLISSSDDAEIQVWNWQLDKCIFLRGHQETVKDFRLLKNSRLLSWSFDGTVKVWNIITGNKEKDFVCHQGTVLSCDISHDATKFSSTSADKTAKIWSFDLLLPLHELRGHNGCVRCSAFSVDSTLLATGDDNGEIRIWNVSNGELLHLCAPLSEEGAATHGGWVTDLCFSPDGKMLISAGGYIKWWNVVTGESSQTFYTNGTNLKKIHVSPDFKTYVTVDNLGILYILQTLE
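Assay system – biochemical Apaf-1 apoptosome reconstitution · Medium – 20 mM HEPES buffer, pH 7.5, containing CHAPS and BSA · Incubation – 30 min preincubation, 50 min reaction, room temperature · Measured by – Caspase-3-released Rh110 fluorescence, 540 nm emission, 480 nm excitation · Read-out – Caspase-3 cleavage activity downstream of Apaf-1 activation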
Rh110 interf act: Rh110 fluorescence interference by putative Apaf-1 activators, confirmation, artefact control for Apaf-1 activator project, biochemical, 20 µM; fluorescence interference (activity change), % at 20 µM, hits read low; AID 504616, 2011; shares compounds with Apaf-1 act; 980 tested, under 10 active; quenched caspase reaction, Ex480/Em540;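 active means mean activity change at or below -40% when tested at 20 µM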
Apaf-1 act conf: Apaf-1 activators, single-dose retest, confirmation, biochemical, fluorescence, DEVD-Rh110, 20 µM. shares compounds with Apaf-1 act. reconstituted apoptosome caspase-3 activity; stronger effect = lower value. activity change, negative = activation, % at 20 µM. 980 tested, 5% active. AID 504617, 2011;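 active means mean activity change at or below -40%, meaning activation of 40% or more, at 20 µM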
Of the large screens only hits and unclear results are named; the others gave an inactive call (follow-up assays come after a bar, where shown).

Cc1ccc(-n2c(C)nc3ccccc3c2=O)c(C)c1	Apaf-1 act -76 | Rh110 interf act inactive | Apaf-1 act conf inactive
COc1cc2c(cc1OC)-c1c(OC)c(OC)cc3c1C(C2)N(C)CC3 (stereo unspecified)	none
COC(=O)C(O)(c1c(C)[nH]n(-c2ccccc2)c1=O)C(F)(F)F (stereo unspecified)	none
O=C1NC(=O)C(=Cc2ccc(Oc3ccc([N+](=O)[O-])cc3)cc2)C(=O)N1	none
CCCCn1c(N)c(C(=O)NCc2cccs2)c2nc3ccccc3nc21	none
Brc1ccc(Oc2ccc(Br)cc2Br)c(Br)c1	Apaf-1 act -139 | Rh110 interf act inactive | Apaf-1 act conf inactive
O=C(c1ccc2nc(-c3ccco3)c(-c3ccco3)nc2c1)N1CCC2(CC1)OCCO2	none
CCCCn1c(NS(=O)(=O)c2ccc(C)cc2)c(C(=O)OCC)c2nc3ccccc3nc21	none
CC(C)C[C@H]1C(=O)N2CCCC2[C@]2(O)O[C@](NC(=O)[C@@H]3C=C4c5cccc6[nH]cc(c56)CC4N(C)C3)(C(C)C)C(=O)N12 (stereo partly specified)	none
CCOC(=O)c1cc(CC)sc1/N=C/c1c(O)[nH]c(=S)[nH]c1=O	Apaf-1 act -200 | Rh110 interf act -133 | Apaf-1 act conf inactive
CC(C)OCCCNC(=O)c1c(N)n(CC2CCCO2)c2nc3ccccc3nc12 (stereo unspecified)	none
